In the library only some 4.6% were active in any assay of this set; here they are far more common.
TAAR1 antagonist = human TAAR1 antagonism; Q96RJ0; CHO RD-HGA16 TAAR1, Fluo-8 calcium fluorescence, antagonist; inhibition, % at 3 µM; actives 1.5% (n = 360,000);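 active = inhibition above a per-plate cutoff, the mean inhibition of test compounds on that plate plus 3 SD, cut at about 49% in these data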;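 also: 0% = DMSO plus EC80 beta-PEA response and 100% = DMSO alone without agonist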
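Test system – hTAAR1-expressing CHO RD-HGA16 cells, Gα16-coupled · Reagent – β-PEA at EC80 concentration, post-compound challenge · Compound dosing – 3 µM, single point · Timing – 140 s kinetic read after compound, 140 s after agonist · Detection – Fluo-8 intracellular calcium dye fluorescence, real-time kinetic reads · Control set – DMSO and EC80 PEA controls · Repeats – n of 1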
OX1R antag-1 = antagonists of human orexin 1 receptor. inhibition, % at 5 µM. AID 434989. O43613. actives 0.43% (n = 330,000). CHO/OX1R cells, Fluo-8 calcium fluorescence, orexin A;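 active = inhibition above its plate's threshold, mean inhibition of all tested compounds on the plate plus 3 SD, cut at about 37% in these data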;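 also: 0% = orexin A challenge wells and 100% = SB-334867-A antagonist wells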
Target sequence (O43613 whole entry, looked up): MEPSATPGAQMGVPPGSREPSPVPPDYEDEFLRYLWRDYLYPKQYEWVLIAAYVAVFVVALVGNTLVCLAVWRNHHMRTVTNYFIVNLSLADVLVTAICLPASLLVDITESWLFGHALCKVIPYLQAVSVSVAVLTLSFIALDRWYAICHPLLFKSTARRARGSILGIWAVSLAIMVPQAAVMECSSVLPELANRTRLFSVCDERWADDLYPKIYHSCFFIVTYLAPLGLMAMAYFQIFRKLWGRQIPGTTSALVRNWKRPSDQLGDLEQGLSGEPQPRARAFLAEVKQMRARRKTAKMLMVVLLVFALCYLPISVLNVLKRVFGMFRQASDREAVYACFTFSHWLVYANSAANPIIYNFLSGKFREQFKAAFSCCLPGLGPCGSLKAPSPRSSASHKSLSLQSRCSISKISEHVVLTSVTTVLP
CHO parental Ca = signal in parental CHO cells, OX1R antagonist counter-screen; parental CHO-K1, ATP-induced calcium, Fluo-8 fluorescence; AID 463079; actives 0.63% (n = 330,000); inhibition, % at 5.6 µM;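 active = inhibition above that plate's mean sample inhibition plus 3 SD, cut at about 26% in these data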;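 also: 0% = ATP-challenged DMSO wells and 100% = DMSO wells without ATP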
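test system = CHO parental line | reagent = ATP stimulus | measured by = intracellular calcium via Fluo-8 no-wash fluorescent dye | control set = ATP and no-ATP DMSO wells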
GPR7 antag = blocks human GPR7 receptor signaling. GPR7-expressing cells, fluorescence antagonist assay. P48145. inhibition, % at 4.4 µM. actives 1.1% (n = 290,000). AID 1861; in the data active = inhibition above about 16%, passing the limit was not always enough;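 also: cells stimulated with the agonist NPW; 0% = agonist with vehicle and 100% = vehicle without agonist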
OX1R antag-2 = OX1R (human) antagonism. actives 1.8% (n = 330,000). OX1R-expressing cells, FRET antagonist read-out. inhibition, % at 6.6 µM. O43613; in the data active = inhibition mostly above about 38%, no sharp cut-off; inactive = mostly below about 40%;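 also: 0% = agonist challenge alone and 100% = reference antagonist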
TAAR1 agonist = human TAAR1 agonism | CHO RD-HGA16 TAAR1, Fluo-8 calcium fluorescence; vehicle wells 0%, saturating PEA agonist 100% | activation, % at 3 µM | actives 0.99% (n = 360,000) | AID 624467;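 active = activation above the mean activation of all test compounds in the run plus 3 SD, cut at about 38% in these data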
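Benchmarks: low control DMSO, high control PEA (EC100); System: CHO RD-HGA16 cells carrying human TAAR1 plus Gα16; Detection: Fluo-8 fluorescence, 5 s baseline then 140 s kinetic read; Schedule: 17-24 h plating, Fluo-8 75 min 37 °C, 30 min RT; Read-out basis: % activation from peak over basal fluorescence ratio, DMSO-to-PEA scaled.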
The depositor's hits bear a star; · = no result shown.

SMILES	TAAR1 antagonist	OX1R antag-1	CHO parental Ca	GPR7 antag	OX1R antag-2	TAAR1 agonist
COc1ccc(CC(=O)NCc2nnc(SCC(=O)Nc3ccccc3)n2C)cc1	-4	-4	-7	-12	14	1
Cc1nn(C)cc1CN(C)C(=O)CC12CC3CC(CC(C3)C1)C2	-2	-10	-8	0	15	3
Cc1cc(C)cc(OCC(=O)OCC(=O)c2ccc3c(c2)NC(=O)CO3)c1	17	7	38*	-9	24	19
O=C(OCn1ncc(Cl)c(Cl)c1=O)c1cccc(C(F)(F)F)c1	·	52*	81*	16	6	·
CCc1ccccc1NC(=O)CNC(=O)c1cc(C2CC2)nc2c1cnn2C(C)C	10	9	-17	·	38*	2
Cc1ccc(Nc2c([N+](=O)[O-])c(=O)oc3ccccc23)cc1C	-5	-40	3	-4	17	7
CCCc1nc2ccccc2c(C(=O)OCC(=O)N2CCc3ccccc32)c1CC	52*	-20	-16	-20	8	0
Cc1cccc(N2CCN(C(=O)Cn3sc4nc(C)cc(C)c4c3=O)CC2C)c1 (stereo unspecified)	·	40	36*	5	5	·
Cc1cc(C)n(C(=O)c2ccc(C)c(F)c2F)n1	0	-9	-5	-5	12	2
COc1cc2ccccc2cc1C(=O)Nc1cc(C)ccn1	14	-15	-24	-8	53*	-2
CC(C)Oc1cccc(C(=O)C2CCCN(Cc3cnc(N4CCCC4)s3)C2)c1 (stereo unspecified)	-26	-44	-16	-2	8	31
O=C1CN(S(=O)(=O)c2ccc(Cl)cc2)CC(=O)N1CCc1ccccc1	56*	-15	-12	0	15	9
COc1cccc(NC(=O)c2cc3cccc(OC)c3o/c2=N\O)c1	·	40*	16	-19	93*	·
COc1cccc(C2Nc3ccccc3C(=O)N2c2ccc(F)cc2)c1O (stereo unspecified)	-10	-8	-6	1	-11	2
O=C(Nc1ccc(NC(=O)c2cccc([N+](=O)[O-])c2)cc1)c1cccc([N+](=O)[O-])c1	20	-30	-8	-10	0	6
COC(=O)c1sccc1NC(=O)c1cc(-c2cc(C)ccc2C)nc2ccccc12	16	-14	-26	4	9	6
O=C(NCc1cccc(C(F)(F)F)c1)c1cccc2c1C(=O)c1ccc(N3CCC(Cc4ccccc4)CC3)cc1S2(=O)=O	·	49	27	·	6	·
Fc1ccc2[nH]c3c(N4CCc5ccccc5C4)ncnc3c2c1	42	11	65*	11	56*	6
c1ccc(Cn2nnnc2C(c2cccnc2)N2CCN(c3ccccc3)CC2)cc1 (stereo unspecified)	51*	-13	-12	-11	11	22
CCc1ccccc1NC(=O)Nc1cccs1	6	-22	-3	-18	19	4
COC(=O)c1c(-c2ccc(S(C)(=O)=O)cc2)sc2ccc(OC)cc12	49*	6	-12	·	3	9
CCOC(=O)c1sc(NC(=O)Nc2cccc(Cl)c2)cc1C	48	36	34*	6	47*	7
Cc1cccc(N2CCN(C(=O)CCNC(=O)Cn3ccc4ccccc4c3=O)CC2)c1C	6	-27	-4	1	25	1
Cc1cc(F)ccc1S(=O)(=O)Nc1ccccc1C(=O)Nc1ccccc1-c1nc2ccccc2[nH]1	·	9	30*	-3	20	·
CCOc1ccccc1NC(=S)N(CCOC)C1CCN(C(C)=O)CC1	-2	-14	0	2	6	-3
SMILES	TAAR1 antagonist	OX1R antag-1	CHO parental Ca	GPR7 antag	OX1R antag-2	TAAR1 agonist
CCO[C@H]1OC(C(=O)N2CCCCCCC2)=C[C@@H](c2ccccc2)[C@@H]1CCCO	11	-38	-17	-10	31	7
CN(C)CCNC(=O)C(=O)NCC1OCCN1S(=O)(=O)c1cc(F)ccc1F (stereo unspecified)	-12	-10	-13	-7	-1	3
COc1ccc(-c2cc(-c3c(O)c(OC)c4occc4c3OC)[nH]n2)cc1	7	-22	-17	-7	19	6
O=C(N/N=C/c1ccccn1)c1sc2ccccc2c1Cl	8	30	31	19*	64*	6
O=C(c1ccc([N+](=O)[O-])s1)N1CCN(c2ccccc2)CC1	9	-17	-2	7	54*	3
COc1cc(CC(=O)OCC(=O)Nc2sccc2C(N)=O)cc(OC)c1OC	63*	12	6	-4	29	21
CC1CCCC(NC(=O)COC(=O)c2ccccc2[N+](=O)[O-])C1C (stereo unspecified)	-13	-20	-15	-8	8	1
C[C@H](NC(=O)N1CCn2c1nc1ccccc12)C(=O)NCC1CCCO1 (stereo partly specified)	-13	-18	-9	-10	2	0
Cc1ccc2nc(N(CCCN(C)C)C(=O)c3ccc4c(c3)CCCC4)sc2c1	20	-4	0	9	-1	38*
CCOC(=O)Cn1c(-c2ccccc2)nc2ccccc2c1=O	11	15	-29	2	75*	20
CN(C)c1ccc(C(C(=O)NCC2CCCO2)N(C(=O)c2snc(C(N)=O)c2N)c2ccccc2)cc1 (stereo unspecified)	52*	-4	6	-7	9	22
O=C(Cn1sc2ccccc2c1=O)Nc1ccc(Br)cc1	24	·	·	·	·	39*
CCOC(=O)c1cc(C(=O)OCC)cc(-n2c(C)cc(C(=O)CN3CCOCC3)c2C)c1	-22	-9	-17	-7	13	-1
COc1ccc([N+](=O)[O-])c(S(=O)(=O)c2ccccc2)n1	-10	30	26	20*	19	0
O=S(=O)(CCOc1ccccc1)N1CCOCC1	-2	4	-3	-16	28	2

Bioassay records: PubChem BioAssay, The Scripps Research Institute Molecular Screening Center
